Source: ChEMBL document CHEMBL1151798, “Monoacylglycerol lipase regulates 2-arachidonoylglycerol action and arachidonic acid levels” (Bioorg Med Chem Lett, 2008)
Activity calls are given as the source filed them. The calls are words filed in the database; no cut-off is given here.

Tests used:
[1] = biological target: Cannabinoid receptor 1 (Mus musculus) (UniProt P47746); assay: Displacement of [3H]CP-55940 from mouse CB1 receptor expressed in HEK293 cells up to 100,000 nM; type: cell-based
[2] = biological target: Cannabinoid receptor 1 (Mus musculus) (UniProt P47746); assay: Displacement of [3H]CP-55940 from CB1 receptor in mouse brain at 100 nM; type: tissue-based
[3] = biological target: T1, Monoglyceride lipase (Mus musculus, UniProt O35678); assay: Inhibition of MAGL-mediated 2-arachidonoylglycerol hydrolysis in mouse brain; type: tissue-based
T1 sequence (O35678 whole entry): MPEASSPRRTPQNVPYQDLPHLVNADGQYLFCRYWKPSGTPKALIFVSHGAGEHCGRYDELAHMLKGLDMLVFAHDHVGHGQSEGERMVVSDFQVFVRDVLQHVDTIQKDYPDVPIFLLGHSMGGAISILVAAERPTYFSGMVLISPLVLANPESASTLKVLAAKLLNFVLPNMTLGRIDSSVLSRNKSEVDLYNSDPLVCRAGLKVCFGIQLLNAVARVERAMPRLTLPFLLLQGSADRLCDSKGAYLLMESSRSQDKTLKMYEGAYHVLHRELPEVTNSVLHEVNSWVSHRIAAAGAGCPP

[4] = biological target: T2, Fatty-acid amide hydrolase 1 (Mus musculus, UniProt O08914); assay: Inhibition of FAAH-mediated [3H]anandamide hydrolysis in mouse brain; type: tissue-based
T2 sequence (O08914 whole entry): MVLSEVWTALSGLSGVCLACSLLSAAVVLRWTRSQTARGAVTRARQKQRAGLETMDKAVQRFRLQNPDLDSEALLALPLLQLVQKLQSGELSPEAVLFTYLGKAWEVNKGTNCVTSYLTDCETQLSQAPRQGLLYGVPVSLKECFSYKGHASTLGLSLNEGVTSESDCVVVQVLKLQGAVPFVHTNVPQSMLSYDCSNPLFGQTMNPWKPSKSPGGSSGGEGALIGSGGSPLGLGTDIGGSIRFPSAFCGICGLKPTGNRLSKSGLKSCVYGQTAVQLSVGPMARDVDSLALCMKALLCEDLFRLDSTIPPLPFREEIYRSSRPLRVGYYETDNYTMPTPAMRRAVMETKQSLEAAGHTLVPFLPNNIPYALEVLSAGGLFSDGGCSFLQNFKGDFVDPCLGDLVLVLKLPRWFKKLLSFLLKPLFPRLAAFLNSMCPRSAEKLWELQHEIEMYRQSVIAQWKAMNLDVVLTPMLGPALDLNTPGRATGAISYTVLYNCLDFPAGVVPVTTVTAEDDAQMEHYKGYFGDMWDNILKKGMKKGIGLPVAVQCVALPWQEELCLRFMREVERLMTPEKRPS

[5] = tested on: Mus musculus; assay: Modulation of cataleptic behavior in Swiss-Webster mouse assessed as >10 sec latency along with flattened posture and open eyes at 10 mg/kg, ip by bar test; type: functional, organism-based; parameters: dose 10 mg/kg
Summary of the method: (§1)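 Mice were given an intraperitoneal dose of 10 or 100 mg/kg and scored for catalepsy by bar test. A cannabinoid response was a latency >10 s, plus a qualitatively flattened posture and remaining motionless with eyes open. n=3 mice per treatment group, mean ± S.D.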

[6] = tested on: Mus musculus; assay: Modulation of cataleptic behavior in Swiss-Webster mouse assessed as >10 sec latency along with flattened posture at 100 mg/kg, ip by bar test; type: functional, organism-based; parameters: dose 100 mg/kg; summary of the method: as §1
[7] = tested on: Mus musculus; assay: Increase in Swiss-Webster mouse brain 2-arachidonoylglycerol level at 10 mg/kg, ip; type: functional, organism-based; parameters: dose 10 mg/kg
Summary of the method: (§2)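 Mice received single intraperitoneal doses (10 or 100 mg/kg). Brain levels of 2-AG and arachidonic acid were then measured. Values are mean ± S.D., n=3 mice per treatment group.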

[8] = tested on: Mus musculus; assay: Increase in Swiss-Webster mouse brain 2-arachidonoylglycerol level at 100 mg/kg, ip; type: functional, organism-based; parameters: dose 100 mg/kg; summary of the method: as §2
[9] = tested on: Mus musculus; assay: Decrease in Swiss-Webster mouse brain arachidonic acid level at 10 mg/kg, ip; type: functional, organism-based; parameters: dose 10 mg/kg; summary of the method: as §2
[10] = tested on: Mus musculus; assay: Decrease in Swiss-Webster mouse brain arachidonic acid level at 100 mg/kg, ip; type: functional, organism-based; parameters: dose 100 mg/kg; summary of the method: as §2
[11] = biological target: Cannabinoid receptor 1 (Mus musculus, UniProt P47746); assay: Displacement of [3H]CP-55940 from CB1 receptor in mouse brain; type: tissue-based
Chain of Cannabinoid receptor 1 (P47746 whole entry): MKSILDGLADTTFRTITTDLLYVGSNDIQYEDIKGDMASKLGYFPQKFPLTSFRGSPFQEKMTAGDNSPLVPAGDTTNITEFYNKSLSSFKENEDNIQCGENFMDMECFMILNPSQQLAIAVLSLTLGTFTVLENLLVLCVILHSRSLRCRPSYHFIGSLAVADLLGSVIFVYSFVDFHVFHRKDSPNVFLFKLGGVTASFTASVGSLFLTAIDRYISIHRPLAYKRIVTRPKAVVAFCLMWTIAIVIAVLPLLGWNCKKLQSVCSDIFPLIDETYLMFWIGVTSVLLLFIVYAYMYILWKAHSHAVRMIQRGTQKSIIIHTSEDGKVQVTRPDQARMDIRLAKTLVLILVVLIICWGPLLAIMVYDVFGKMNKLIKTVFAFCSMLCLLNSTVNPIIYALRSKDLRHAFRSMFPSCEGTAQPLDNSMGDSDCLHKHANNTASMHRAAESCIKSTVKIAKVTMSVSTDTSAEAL

Chain of Cannabinoid receptor 1 (Mus musculus) (P47746 whole entry): as above

## CCOP(=O)(OCC)Oc1nc(Cl)c(Cl)cc1Cl
[1]
  Activity: inactive
[2]
  Bmax: 0.17 pmol/mg

## CCCCCCCCS(=O)(=O)F
[3]
  IC50: 140 nM
[4]
  IC50: 1.9 nM
[5]
  Activity: Active
[6]
  Activity: Active
[7]
  Activity: Active
[8]
  Activity: Active
[9]
  Activity: Active
[10]
  Activity: Active

## CCOP(=O)(OCC)Oc1ccc([N+](=O)[O-])cc1 [PARAOXON]
[3]
  IC50: 2300 nM
[4]
  IC50: 540 nM
[11]
  IC50: 1200 nM

## CCCCCCCCCCCCP(=O)(OCC)Oc1ccc(C#N)cc1 (stereo not drawn)
[3]
  IC50: 0.07 nM
[4]
  IC50: 12 nM
[11]
  IC50: 4 nM
[5]
  Activity: Active
[6]
  Activity: Active
[7]
  Activity: Active
[8]
  Activity: Active
[9]
  Activity: Active
[10]
  Activity: Active

## CCCCCCCCCCCCP(=O)(OCC)Oc1nc(Cl)c(Cl)cc1Cl (stereo not drawn)
[3]
  IC50: 0.14 nM
[4]
  IC50: 42 nM
[11]
  IC50: 14 nM
[5]
  Activity: inactive
[6]
  Activity: inactive
[7]
  Activity: inactive
[8]
  Activity: inactive
[9]
  Activity: inactive
[10]
  Activity: inactive

## CCCCCCCCCSP1(=O)OCc2ccccc2O1 (stereo not drawn)
[3]
  IC50: 0.31 nM
[4]
  IC50: 0.15 nM

## CCCCCCCCCCCCP(=O)(Oc1ccc([N+](=O)[O-])cc1)OC(C)C (stereo not drawn)
[3]
  IC50: 0.28 nM
[4]
  IC50: 3 nM
[11]
  IC50: 12 nM

## CCCCCCCCCCCCS(=O)(=O)F [DODECANESULFONYL FLUORIDE]
[3]
  IC50: 200 nM
[5]
  Activity: Active
[6]
  Activity: Active
[7]
  Activity: Active
[8]
  Activity: Active
[9]
  Activity: Active
[10]
  Activity: Active
